Test results reported in ChEMBL document CHEMBL3272253, “Relationship of molecular structure to in vivo scintigraphic distribution patterns of carbon-11 labeled compounds. 3. (11C)Hydantoins” (J Med Chem, 1976).

What was measured:
Details in all cases: in vivo; call rule not given here
[1] = Drug level in iv dosed dog lung by gamma-scintillation counting analysis; format: ADME, organism-based, Canis lupus familiaris
In short: (§1)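 Carbon-11-labeled hydantoin, 1–59 mCi of final product, dissolved in 1–1.5% aqueous NaOH and given iv to dogs. Distribution imaged serially for up to 2 hr or more with a scintillation camera fitted with a pinhole collimator (1-cm hyperbolic aperture), with whole-body scintiphotos at about 5 and 30 min. Readout is qualitative to semiquantitative; no coincidence imaging.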

[2] = test system: Liver; test: Drug level in iv dosed dog liver by gamma-scintillation counting analysis; format: ADME, organism-based, Canis lupus familiaris; in short: as §1
[3] = test system: Canis familiaris; test: Drug level in iv dosed dog by gamma-scintillation counting analysis; format: ADME, organism-based, Canis lupus familiaris; in short: as §1
[4] = Drug level in iv dosed dog kidney by gamma-scintillation counting analysis; format: ADME, organism-based, Canis lupus familiaris; in short: as §1
[5] = Drug excretion in iv dosed dog urine by gamma-scintillation counting analysis; format: ADME, organism-based, Canis lupus familiaris; in short: as §1
[6] = test system: Brain; test: Drug level in iv dosed dog brain after 5 to 30 mins by gamma-scintillation counting analysis; format: ADME, organism-based, Canis lupus familiaris; in short: as §1
[7] = Drug excretion in iv dosed dog bile after 5 to 30 mins by gamma-scintillation counting analysis; format: ADME, organism-based, Canis lupus familiaris; in short: as §1
[8] = Drug level in iv dosed dog vein by gamma-scintillation counting analysis; format: ADME, organism-based, Canis lupus familiaris; in short: as §1
[9] = test system: Brain; test: Drug level in iv dosed dog brain by gamma-scintillation counting analysis; format: ADME, organism-based, Canis lupus familiaris; in short: as §1
[10] = Drug excretion in iv dosed dog bile by gamma-scintillation counting analysis; format: ADME, organism-based, Canis lupus familiaris; in short: as §1
[11] = test system: Brain; test: Drug level in iv dosed dog brain after 40 mins by gamma-scintillation counting analysis; format: ADME, organism-based, Canis lupus familiaris
In short: (§2)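 Dogs received the 11C-labeled hydantoin iv in 1–1.5% aqueous NaOH. Organs and tissues were taken at necropsy 40 min after dosing and placed at fixed geometrical positions in front of a thallium-activated NaI scintillation detector. Detected scintillation events gave quantitative estimates of tissue activity.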

[12] = Drug level in iv dosed dog cerebrospinal fluid after 40 mins by gamma-scintillation counting analysis; format: ADME, organism-based, Canis lupus familiaris; in short: as §2
[13] = Drug level in iv dosed dog blood after 40 mins by gamma-scintillation counting analysis; format: ADME, organism-based, Canis lupus familiaris; in short: as §2
[14] = Drug level in iv dosed dog kidney after 40 mins by gamma-scintillation counting analysis; format: ADME, organism-based, Canis lupus familiaris; in short: as §2
[15] = Drug level in iv dosed dog heart after 40 mins by gamma-scintillation counting analysis; format: ADME, organism-based, Canis lupus familiaris; in short: as §2
[16] = Drug level in iv dosed dog skeletal muscle after 40 mins by gamma-scintillation counting analysis; format: ADME, organism-based, Canis lupus familiaris, Muscle tissue; in short: as §2
[17] = Drug level in iv dosed dog lung after 40 mins by gamma-scintillation counting analysis; format: ADME, organism-based, Canis lupus familiaris; in short: as §2
[18] = Drug level in iv dosed dog stomach after 40 mins by gamma-scintillation counting analysis; format: ADME, organism-based, Canis lupus familiaris; in short: as §2
[19] = Drug level in iv dosed dog pancreas after 40 mins by gamma-scintillation counting analysis; format: ADME, organism-based, Canis lupus familiaris; in short: as §2
[20] = test system: Liver; test: Drug level in iv dosed dog liver after 40 mins by gamma-scintillation counting analysis; format: ADME, organism-based, Canis lupus familiaris; in short: as §2
[21] = Drug level in iv dosed dog mesenteric fat after 40 mins by gamma-scintillation counting analysis; format: ADME, organism-based, Canis lupus familiaris; in short: as §2
[22] = Drug level in iv dosed dog omentum after 40 mins by gamma-scintillation counting analysis; format: ADME, organism-based, Canis lupus familiaris; in short: as §2
[23] = test system: Canis familiaris; test: Drug level in iv dosed dog after 5 to 30 mins by gamma-scintillation counting analysis; format: ADME, organism-based, Canis lupus familiaris; in short: as §1
[24] = Drug excretion in iv dosed dog urine after 1 hr by gamma-scintillation counting analysis; format: ADME, organism-based, Canis lupus familiaris
[25] = test system: Nucleic Acid; test: Ratio of drug level in iv dosed dog brain to temporal muscle after 80 mins by gamma-scintillation counting analysis; format: ADME, organism-based, Canis lupus familiaris
In short: (§3)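 Dogs were dosed iv with 11C-labeled hydantoin. Tissues and fluids were collected at necropsy 73 or 80 min post-dose and counted at fixed geometry in front of a thallium-activated NaI scintillation detector. Values are cpm/g of tissue divided by cpm/g of temporal muscle.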

[26] = test system: Nucleic Acid; test: Ratio of drug level in iv dosed dog lung to temporal muscle after 80 mins by gamma-scintillation counting analysis; format: ADME, organism-based, Canis lupus familiaris; in short: as §3
[27] = test system: Nucleic Acid; test: Ratio of drug level in iv dosed dog washed heart to temporal muscle after 80 mins by gamma-scintillation counting analysis; format: ADME, organism-based, Canis lupus familiaris
In short: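 Dogs received the [11C]-labeled hydantoin intravenously. At necropsy 80 min post-injection, the heart was washed and collected with temporal muscle. Each sample was placed at a fixed position before a thallium-activated NaI scintillation detector. The ratio is cpm/g tissue over cpm/g temporal muscle.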

[28] = test system: Nucleic Acid; test: Ratio of drug level in iv dosed dog liver to temporal muscle after 80 mins by gamma-scintillation counting analysis; format: ADME, organism-based, Canis lupus familiaris; in short: as §3
[29] = test system: Nucleic Acid; test: Ratio of drug level in iv dosed dog bile to temporal muscle after 80 mins by gamma-scintillation counting analysis; format: ADME, organism-based, Canis lupus familiaris; in short: as §3
[30] = test system: Nucleic Acid; test: Ratio of drug level in iv dosed dog spleen to temporal muscle after 80 mins by gamma-scintillation counting analysis; format: ADME, organism-based, Canis lupus familiaris; in short: as §3
[31] = test system: Nucleic Acid; test: Ratio of drug level in iv dosed dog stomach to temporal muscle after 80 mins by gamma-scintillation counting analysis; format: ADME, organism-based, Canis lupus familiaris; in short: as §3
[32] = test system: Nucleic Acid; test: Ratio of drug level in iv dosed dog pancreas to temporal muscle after 80 mins by gamma-scintillation counting analysis; format: ADME, organism-based, Canis lupus familiaris; in short: as §3
[33] = test system: Nucleic Acid; test: Ratio of drug level in iv dosed dog kidney to temporal muscle after 80 mins by gamma-scintillation counting analysis; format: ADME, organism-based, Canis lupus familiaris; in short: as §3
[34] = test system: Nucleic Acid; test: Ratio of drug level in iv dosed dog blood to temporal muscle after 80 mins by gamma-scintillation counting analysis; format: ADME, organism-based, Canis lupus familiaris; in short: as §3
[35] = test system: Nucleic Acid; test: Ratio of drug level in iv dosed dog mesenteric fat to temporal muscle after 80 mins by gamma-scintillation counting analysis; format: ADME, organism-based, Canis lupus familiaris; in short: as §3

Drug uptake [1]	Drug uptake [2]	Drug uptake [3]	Drug uptake [4]	Drug excretion [5]	Drug uptake [6]	Drug excretion [7]	Drug uptake [9]	Drug excretion [10]	SMILES	further results
Active	Active	Active	Active	metabolite_detected					CSCCC1NC(=O)N[11C]1=O (stereo unspecified)	
Active	Active	Active	Active	metabolite_detected	Not Active	metabolite_notdetected			CCC1(CC)NC(=O)N[11C]1=O	
Active	Active	Active	Active	metabolite_detected	Not Active	metabolite_notdetected			CCCC1(CCC)NC(=O)N[11C]1=O	
Active	Active	Active	Active	metabolite_detected	Not Active	metabolite_notdetected			CC(C)CC1(CC(C)C)NC(=O)N[11C]1=O	
Active	Active	Active	Active	metabolite_detected	Not Active	metabolite_notdetected			CC1(CCC(=O)O)NC(=O)N[11C]1=O (stereo unspecified)	Drug uptake [8]: Active
			Active	metabolite_detected			Active	metabolite_detected	O=C1N[11C](=O)C(c2ccccc2)(c2ccccc2)N1	Drug uptake [11]: Active; Drug uptake [12]: Active; Drug uptake [13]: Active; Drug uptake [14]: Active; Drug uptake [15]: Active; Drug uptake [16]: Active; Drug uptake [17]: Active; Drug uptake [18]: Active; Drug uptake [19]: Active; Drug uptake [20]: Active; Drug uptake [21]: Active; Drug uptake [22]: Active
			Active	metabolite_detected			Active	metabolite_detected	O=C1N[11C](=O)C(c2ccc(Cl)cc2)(c2ccc(Cl)cc2)N1	
			Active	metabolite_detected			Active	metabolite_detected	O=C1N[11C](=O)C(c2ccccc2)N1c1ccccc1 (stereo unspecified)	
									O=C1NC(c2ccccc2)[11C](=O)N1 (stereo unspecified)	Drug uptake [23]: Active; Drug excretion [24]: metabolite_detected; Ratio [25]: 0.73; Ratio [26]: 1.05; Ratio [27]: 0.71; Ratio [28]: 2.25; Ratio [29]: 0.83; Ratio [30]: 0.81; Ratio [31]: 0.76; Ratio [32]: 0.63; Ratio [33]: 1.91; Ratio [34]: 0.93; Ratio [35]: 0.25
